Experimental data from different studies.
Protocols differ between the studies behind these lines.
Target: Serine/threonine-protein kinase PAK 2 (PAK2, Homo sapiens, UniProt Q13177)

| SMILES | read-out | method | concentration | remaining binding [%] |
| --- | --- | --- | --- | --- |
| CN(C(=O)c1ccccc1)c1cc(N(C)c2ccc3c(c2)CCc2ccc(C(=O)NCCN4CCOCC4)cc2C3=O)ccc1F | cell-free assay | competition with immobilised ligand | 1 µM | 63 |
| CN(C)c1ncc(F)c(-c2cnn3ncccc23)n1 | binding |  | 1 µM | 89 |
| O=C(NCCCN1CCOCC1)c1ccc(Nc2ncc(Cl)c(-c3ccc(Cl)s3)n2)cc1 | binding | competition with immobilised ligand | 1 µM | 90 |
| C[C@H]1CCN(c2nccc(-c3cnn4ncccc34)n2)C1 | binding |  | 1 µM | 59 |
| COc1cnc(Nc2cccc(S(N)(=O)=O)c2)nc1N1CCN(c2ccccc2)C(=O)C1 | binding | competition with immobilised ligand | 1 µM | 83 |
| N[C@@H]1CCN(c2nccc(-c3cnn4ncccc34)n2)C1 | binding |  | 1 µM | 100 |
| C[C@@H]1CN(c2ccc3ncc(-c4ccc5[nH]nc(C6CC6)c5c4)n3n2)C[C@H](C)O1 | binding | competition with immobilised ligand | 0.5 µM | 55 |
| c1cncc(-c2cccc(Nc3nccc(NC4CCCCC4)n3)c2)c1 | binding | competition with immobilised ligand | 10 µM | 56 |
| CN(C)c1nccc(-c2cnn3ncccc23)n1 | binding |  | 1 µM | 64 |
| CNC(=O)[C@@H]1CC[C@@H](n2c(-c3ccc4cnccc4c3)nc3ccc(C(=O)NCc4cccc(C(N)=O)c4)cc32)C1 | binding | competition with immobilised ligand | 1 µM | 96 |
| O=C(Nc1c[nH]nc1C(=O)NC1CCNCC1)c1cc(F)cc(F)c1 | binding | competition with immobilised ligand | 1 µM | 100 |
| O=C(N1CCS(=O)(=O)CC1)N1C[C@H](c2ccc(OC(F)(F)F)cc2)C[C@H](c2nc(C3CC3)no2)C1 | cell-free assay | competition with immobilised ligand | 1 µM | 90 |
| Nc1ncc2c(n1)-c1c([nH]c3ccc(C#CC4CC4)cc13)CCCC2 | binding | competition with immobilised ligand | 1 µM | 33 |
| CNC(=O)c1ccc(Nc2ncc(C(F)(F)F)c(NCc3nccnc3N(C)S(C)(=O)=O)n2)cc1 | cell-free assay | competition with immobilised ligand | 0.1 µM | 72 |
| C[C@@H](c1ccc(-n2cnc3c(N)ncnc32)cc1)N1CCc2nn(C)c(Cc3ccccc3)c2C1=O | binding | competition with immobilised ligand | 0.1 µM | 61 |
| CCS(=O)(=O)c1cc2cc(C[C@@](O)(CC(C)(C)c3ccc(F)cc3C(N)=O)C(F)(F)F)[nH]c2cn1 | cell-free assay | competition with immobilised ligand | 1 µM | 94 |
| O=C(NCCCN1CCOCC1)c1ccc(Nc2nccc(-c3cc4ccccc4s3)n2)cc1 | binding | competition with immobilised ligand | 1 µM | 100 |
| CC1CCCN1c1nccc(-c2cnn3ncccc23)n1 (stereo not drawn) | binding |  | 1 µM | 100 |
| C[C@@]1(Cc2ccc(C#N)cc2)C(=O)N(c2cc(Cl)cc(Cl)c2)c2ncc(C(=O)NC3(c4nc(C5CCC5)no4)CC3)n21 | cell-free assay | competition with immobilised ligand | 1 µM | 64 |
| CN(C)c1nccc(-c2cnc3ncccn23)n1 | binding |  | 1 µM | 100 |
| COc1cc(-c2cn(C3CCc4c(F)cccc4N(CC(F)(F)F)C3=O)nn2)ccc1-n1cnc(C)c1 (stereo not drawn) | cell-free assay | competition with immobilised ligand | 1 µM | 91 |
| c1cnn2ncc(-c3ccnc(N4CCC45COC5)n3)c2c1 | binding |  | 1 µM | 70 |
| CCCCN(CCCC)C(=O)CN1C[C@@H](c2cc(OC)c3c(c2)OCO3)[C@H](C(=O)O)[C@H]1CC(C)(C)CCC | cell-free assay | competition with immobilised ligand | 1 µM | 83.5 |
| Cc1cnc(Nc2ccc(C(=O)N3CCC(N4CCCC4)CC3)cc2)nc1-c1cc2ccccc2s1 | binding | competition with immobilised ligand | 1 µM | 76 |
